Converted amounts (≈) assume the structure as drawn.
Key:
[1] = Dissociation constant, basic pKa of compound by pH metric method; format: physicochemical
Outline: (§1)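 Potentiometric (pH-metric) titration on an automated titrator, Gold Standard pH metric assay, run in triplicate.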

Pseudomonas aeruginosa [2] = test: Antibacterial activity against Pseudomonas aeruginosa PAO1 after 24 hrs by broth microdilution method; format: functional; conditions: PAO1, 24 h
Outline: (§2)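 Broth microdilution per CLSI. Bacterial suspension adjusted to 1×10^6 CFU/mL in cation-adjusted Mueller–Hinton broth and mixed 1:1 with 2-fold serial compound dilutions. Final DMSO 2.5% v/v. Plates incubated at 35 °C with shaking at 140 rpm for 24 h.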

Escherichia coli [3] = test: Antibacterial activity against Escherichia coli after 24 hrs by broth microdilution method; format: functional; outline: as §2
DNA gyrase subunit B = DNA gyrase subunit B (Escherichia coli, UniProt P0AES6); test: Inhibition of Escherichia coli GyrB (1 to 220 residues) expressed in Escherichia coli BL21(DE3)
[4] = Dissociation constant, acidic pKa of compound by pH metric method; format: physicochemical; outline: as §1
Pseudomonas aeruginosa [5] = test: Antibacterial activity against Pseudomonas aeruginosa harboring MexABCDXY deletion mutant after 24 hrs by broth microdilution method; format: functional
Outline: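 Broth microdilution per CLSI. Bacterial suspensions adjusted to 1×10^6 CFU/mL in cation-adjusted Mueller–Hinton broth, mixed 1:1 with 2-fold serial compound dilutions (final DMSO 2.5% v/v). Incubation 35 °C, 140 rpm, 24 h.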

[6] = molecular target: DNA topoisomerase 4 subunit B (Escherichia coli K-12, UniProt P20083); test: Inhibition of Escherichia coli ParE
Chain of DNA topoisomerase 4 subunit B (P20083 whole entry): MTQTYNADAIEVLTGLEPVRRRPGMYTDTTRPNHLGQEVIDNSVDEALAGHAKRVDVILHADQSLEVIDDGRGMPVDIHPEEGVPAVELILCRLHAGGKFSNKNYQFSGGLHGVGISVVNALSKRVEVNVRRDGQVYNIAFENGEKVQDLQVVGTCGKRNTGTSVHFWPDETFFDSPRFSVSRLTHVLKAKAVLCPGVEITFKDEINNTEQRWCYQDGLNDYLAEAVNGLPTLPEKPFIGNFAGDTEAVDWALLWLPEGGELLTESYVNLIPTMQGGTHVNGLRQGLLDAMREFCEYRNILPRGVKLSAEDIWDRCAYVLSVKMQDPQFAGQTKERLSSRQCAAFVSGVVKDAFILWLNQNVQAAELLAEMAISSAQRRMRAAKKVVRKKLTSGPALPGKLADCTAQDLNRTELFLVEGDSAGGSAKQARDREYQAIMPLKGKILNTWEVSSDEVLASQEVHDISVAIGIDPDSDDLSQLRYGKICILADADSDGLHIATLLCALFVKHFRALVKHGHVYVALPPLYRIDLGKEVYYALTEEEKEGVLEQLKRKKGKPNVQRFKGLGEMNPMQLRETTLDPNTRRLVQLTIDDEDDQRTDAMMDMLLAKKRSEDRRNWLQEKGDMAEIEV

Escherichia coli [7] = test: Antibacterial activity against tolC deficient Escherichia coli after 24 hrs by broth microdilution method; format: functional
Outline: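 Broth microdilution per CLSI guidelines. Inoculum adjusted to 1×10^6 CFU/mL in cation-adjusted Mueller–Hinton broth, added 1:1 to 2-fold serial compound dilutions; final DMSO 2.5% v/v. Plates incubated 35 °C, 140 rpm, 24 h.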

[8] = Dissociation constant, pKa of compound by pH metric method; format: physicochemical; outline: as §1
Escherichia coli [9] = test: Selectivity ratio of IC50 for Escherichia coli ParE to IC50 for Escherichia coli GyrB (1 to 220 residues) expressed in Escherichia coli BL21(DE3)

Structure (SMILES): CCNC(=O)Nc1cc(-c2nc(C(F)(F)F)cs2)c(-c2cc(-c3n[nH]c(=O)o3)cnc2N2CCC(N)CC2)cn1
- pKa [1]: 9.5
- MIC (Pseudomonas aeruginosa [2]): > 50 µg/mL
- MIC (Escherichia coli [3]): > 50 µg/mL
- IC50 (DNA gyrase subunit B): 2 nM
- pKa [4]: 6.8
- MIC (Pseudomonas aeruginosa [5]): 1.15 µg/mL (≈ 2 µM)
- IC50 [6]: 23 nM
- MIC (Escherichia coli [7]): 9.2 µg/mL (≈ 16 µM)

Structure (SMILES): CCNC(=O)Nc1cc(-c2nc(C(F)(F)F)cs2)c(-c2cc(C(=O)NS(C)(=O)=O)cnc2N2C3CCC2CN(C)C3)cn1
- pKa [1]: 7.6
- MIC (Pseudomonas aeruginosa [2]): > 50 µg/mL
- MIC (Escherichia coli [3]): > 50 µg/mL
- IC50 (DNA gyrase subunit B): 8 nM
- pKa [4]: 3.2
- MIC (Pseudomonas aeruginosa [5]): > 50 µg/mL
- IC50 [6]: 9 nM
- MIC (Escherichia coli [7]): > 50 µg/mL

Structure (SMILES): CCNC(=O)Nc1cc(-c2nc(C(F)(F)F)cs2)c(-c2cnc3cccnc3c2)cn1
- MIC (Pseudomonas aeruginosa [2]): > 25 µg/mL
- MIC (Escherichia coli [3]): > 25 µg/mL
- IC50 (DNA gyrase subunit B): 4 nM
- MIC (Pseudomonas aeruginosa [5]): > 25 µg/mL
- IC50 [6]: 2010 nM
- MIC (Escherichia coli [7]): 0.44 µg/mL (≈ 0.99 µM)

Structure (SMILES): CCNC(=O)Nc1cc(-c2nc(C(F)(F)F)cs2)c(-c2cncc(C(=O)O)c2)cn1
- MIC (Pseudomonas aeruginosa [2]): > 100 µg/mL
- MIC (Escherichia coli [3]): > 100 µg/mL
- pKa [8]: 3.5
- IC50 (DNA gyrase subunit B): 6 nM
- MIC (Pseudomonas aeruginosa [5]): > 100 µg/mL
- Ratio IC50 (Escherichia coli [9]): 100
- IC50 [6]: 700 nM
- MIC (Escherichia coli [7]): > 100 µg/mL

From ChEMBL document CHEMBL4270612, “Discovery of dual GyrB/ParE inhibitors active against Gram-negative bacteria” (Eur J Med Chem, 2018)
